Measured values: ChEMBL document CHEMBL3596197, “Synthesis, topoisomerase I and II inhibitory activity, cytotoxicity, and structure-activity relationship study of 2-phenyl- or hydroxylated 2-phenyl-4-aryl-5H-indeno[1,2-b]pyridines” (Bioorg Med Chem, 2015)
pIC50: −log10 of the molar value.

Assays:
[1] = target: T1, DNA topoisomerase 1 (Homo sapiens) (UniProt P11387); assay: Inhibition of human recombinant DNA topoisomerse 1 using pBR322 as substrate assessed as inhibition of conversion of supercoiled pBR322 to relaxed form at 100 uM after 30 mins by ethidium bromide staining-based electrophoresis analysis
T1 sequence (whole entry): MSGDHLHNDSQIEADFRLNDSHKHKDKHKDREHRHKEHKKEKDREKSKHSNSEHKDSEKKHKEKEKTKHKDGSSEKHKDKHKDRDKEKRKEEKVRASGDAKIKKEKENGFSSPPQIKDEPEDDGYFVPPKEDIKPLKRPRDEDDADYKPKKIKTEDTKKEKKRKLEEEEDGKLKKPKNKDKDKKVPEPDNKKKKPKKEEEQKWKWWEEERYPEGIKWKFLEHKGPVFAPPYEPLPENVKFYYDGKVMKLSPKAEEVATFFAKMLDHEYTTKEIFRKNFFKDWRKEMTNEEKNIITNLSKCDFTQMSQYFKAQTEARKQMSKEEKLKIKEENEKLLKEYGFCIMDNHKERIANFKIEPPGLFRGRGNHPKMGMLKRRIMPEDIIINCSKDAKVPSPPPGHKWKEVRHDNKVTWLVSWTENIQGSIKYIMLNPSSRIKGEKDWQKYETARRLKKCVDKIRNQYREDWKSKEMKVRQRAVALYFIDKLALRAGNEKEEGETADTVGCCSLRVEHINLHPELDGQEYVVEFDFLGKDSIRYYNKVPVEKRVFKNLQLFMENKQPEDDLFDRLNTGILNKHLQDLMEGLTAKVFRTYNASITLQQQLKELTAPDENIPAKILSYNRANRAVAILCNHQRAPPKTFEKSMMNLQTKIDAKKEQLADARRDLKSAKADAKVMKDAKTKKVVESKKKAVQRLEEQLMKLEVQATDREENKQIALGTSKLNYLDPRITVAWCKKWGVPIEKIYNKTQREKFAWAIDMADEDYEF
How it was run: (§1)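 Relaxation of supercoiled pBR322 (100 ng) by 1 unit recombinant human topo I. Run at 37 °C for 30 min in 10 mM Tris-HCl pH 7.9, 150 mM NaCl, 0.1% BSA, 1 mM spermidine, 5% glycerol. Compounds from 20 mM DMSO stocks. Stopped with sarcosyl, then 1% agarose gel at 15 V for 7 h in TAE. Ethidium bromide stain, UV imaging, bands quantitated.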

[2] = target: DNA topoisomerase 2-alpha (Homo sapiens) (UniProt P11388); assay: Inhibition of human recombinant DNA topoisomerse 2 alpha using pBR322 as substrate assessed as inhibition of conversion of supercoiled pBR322 to relaxed form at 20 uM after 30 mins by ethidium bromide staining-based electrophoresis analysis
DNA topoisomerase 2-alpha (Homo sapiens), sequence (P11388 whole entry): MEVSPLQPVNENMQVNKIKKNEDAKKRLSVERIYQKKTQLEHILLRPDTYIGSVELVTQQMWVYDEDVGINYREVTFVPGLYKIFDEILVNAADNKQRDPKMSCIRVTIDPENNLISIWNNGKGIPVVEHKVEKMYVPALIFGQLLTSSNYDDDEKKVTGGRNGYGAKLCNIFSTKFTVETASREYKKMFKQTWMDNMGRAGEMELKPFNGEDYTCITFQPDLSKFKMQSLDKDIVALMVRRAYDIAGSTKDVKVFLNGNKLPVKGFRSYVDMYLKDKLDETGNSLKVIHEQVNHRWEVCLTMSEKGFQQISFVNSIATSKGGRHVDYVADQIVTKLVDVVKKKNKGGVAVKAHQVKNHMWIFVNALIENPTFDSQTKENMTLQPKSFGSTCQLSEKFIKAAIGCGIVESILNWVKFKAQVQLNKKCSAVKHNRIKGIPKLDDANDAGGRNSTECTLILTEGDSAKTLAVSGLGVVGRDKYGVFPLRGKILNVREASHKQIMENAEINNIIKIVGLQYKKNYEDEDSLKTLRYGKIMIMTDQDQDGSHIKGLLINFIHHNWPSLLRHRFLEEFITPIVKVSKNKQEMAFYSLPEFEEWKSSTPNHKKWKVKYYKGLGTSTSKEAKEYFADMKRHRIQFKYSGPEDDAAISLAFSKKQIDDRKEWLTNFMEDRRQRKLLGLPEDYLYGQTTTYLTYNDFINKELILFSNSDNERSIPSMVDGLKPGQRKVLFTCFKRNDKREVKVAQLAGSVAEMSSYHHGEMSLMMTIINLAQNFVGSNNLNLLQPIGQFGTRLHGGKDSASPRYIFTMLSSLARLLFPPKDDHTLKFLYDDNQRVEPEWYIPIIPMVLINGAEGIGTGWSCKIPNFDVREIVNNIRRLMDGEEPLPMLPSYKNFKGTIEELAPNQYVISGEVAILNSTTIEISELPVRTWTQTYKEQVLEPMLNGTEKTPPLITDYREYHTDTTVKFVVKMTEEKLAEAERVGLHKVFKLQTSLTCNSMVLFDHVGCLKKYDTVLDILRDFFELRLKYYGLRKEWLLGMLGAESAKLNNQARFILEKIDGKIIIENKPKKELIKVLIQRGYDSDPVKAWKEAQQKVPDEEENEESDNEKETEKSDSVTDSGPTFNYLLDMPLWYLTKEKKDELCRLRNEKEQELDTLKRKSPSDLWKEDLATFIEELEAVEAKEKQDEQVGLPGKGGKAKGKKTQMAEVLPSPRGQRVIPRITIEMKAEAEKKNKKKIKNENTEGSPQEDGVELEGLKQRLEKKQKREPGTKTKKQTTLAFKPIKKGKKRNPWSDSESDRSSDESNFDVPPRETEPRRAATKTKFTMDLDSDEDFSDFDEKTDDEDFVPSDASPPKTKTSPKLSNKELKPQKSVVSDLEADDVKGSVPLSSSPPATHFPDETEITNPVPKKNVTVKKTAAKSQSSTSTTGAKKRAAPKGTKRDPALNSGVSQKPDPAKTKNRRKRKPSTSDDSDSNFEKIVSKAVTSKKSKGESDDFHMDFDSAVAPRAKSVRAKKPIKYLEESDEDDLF
How it was run: (§2)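 Supercoiled pBR322 (200 ng) with 1 unit human topo IIα, 30 min at 30 °C. Buffer: 10 mM Tris-HCl pH 7.9, 50 mM NaCl, 5 mM MgCl2, 1 mM EDTA, 1 mM ATP, 15 μg/mL BSA. Stopped with EDTA. 1% agarose gel at 25 V for 4 h in TAE, ethidium bromide stain, supercoiled DNA quantitated under UV.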

[3] = test system: HeLa; assay: Cytotoxicity against human HeLa cells incubated from day 2 to day 4 by CCK8 assay; format: functional, cell-based
How it was run: (§3)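 Cells seeded at 2~4 × 10^4 per well and grown overnight in medium with 10% FBS at 37 °C, 5% CO2. Day 2: FBS starvation 4 h, then medium with graded compound concentrations. Day 4: CCK-8 added for 4 h more, absorbance read at 450 nm. IC50 from four-parameter logistic fit. Mean ± S.D. of three experiments run in triplicate.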

[4] = target: T1, DNA topoisomerase 1 (Homo sapiens); assay: Inhibition of human recombinant DNA topoisomerse 1 using pBR322 as substrate assessed as inhibition of conversion of supercoiled pBR322 to relaxed form at 20 uM after 30 mins by ethidium bromide staining-based electrophoresis analysis; how it was run: as §1
[5] = test system: DU-145; assay: Cytotoxicity against human DU145 cells incubated from day 2 to day 4 by CCK8 assay; format: functional, cell-based; how it was run: as §3
[6] = target: DNA topoisomerase 2-alpha (Homo sapiens) (UniProt P11388); assay: Inhibition of human recombinant DNA topoisomerse 2 alpha using pBR322 as substrate assessed as inhibition of conversion of supercoiled pBR322 to relaxed form at 100 uM after 30 mins by ethidium bromide staining-based electrophoresis analysis; how it was run: as §2
[7] = test system: HCT-15; assay: Cytotoxicity against human HCT15 cells incubated from day 2 to day 4 by CCK8 assay; format: functional, cell-based; how it was run: as §3
[8] = test system: T47D; assay: Cytotoxicity against human T47D cells incubated from day 2 to day 4 by CCK8 assay; format: functional, cell-based; how it was run: as §3

inhibition [1]: 55.6%
inhibition [2]: 32%
inhibition [4]: 0%
inhibition [6]: 72.2%
Structure (SMILES): Oc1cccc(-c2cc(-c3cccs3)c3c(n2)-c2ccccc2C3)c1
pIC50 [3]: 5.83
pIC50 [5]: 5.36
pIC50 [7]: 5.63
pIC50 [8]: 5.39
